Only some compounds are listed: those with a hit (about 5.5% of all), similar ones and a draw of the others.
Ecoli WT expand: growth inhibitors of wild-type E. coli, primary screen, strain BW25113, expanded library, OD600; 98,000 tested, 0.15% active; OD600 absorbance; growth inhibition, % at 100 µM;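 active = growth inhibition above about 50% at one test dose, limit read from the data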;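 note: growth measured after 20 h incubation at 37 °C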
Ecoli tolC: growth inhibitors of E. coli tolC mutant, primary screen, strain BW25113 ΔtolC::kan, 384-well; OD615; growth inhibition, % at 10 µM (by protocol); 65,000 tested, 2.2% active; AID 573, 2007;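 active = growth inhibition at or above a cutoff equal to the mean over every tested compound plus 3 SD, cut at about 60% in these data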;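 note: growth measured after 20 h incubation at 37 °C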
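Material: E. coli BW25113 ΔtolC::kan, tolC deletion mutant strain. Measure: percent growth inhibition. Schedule: 37 °C, 20 h exposure. Doses: single-point testing at 10 µM. Signal: A615 absorbance measurement. Buffer or medium: kanamycin-containing LB broth (50 µg/mL).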
PostGolgi yeast: phenotypic screen on post-Golgi transport, primary screen | post-Golgi transport phenotypic cell assay | inhibition, % at 10 µM | 98,000 tested, 0.9% active | AID 739, 2007;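 note: yeast cells grown in 1536-well plates; yeast grown about 18 h at 30C before absorbance read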
PostGolgi ctrl: growth inhibition of yeast control strain, primary screen, counter-screen for post-Golgi transport modulator project. efflux-deficient yeast background strain, growth absorbance A615, 16 h. inhibition, % at 10 µM. 98,000 tested, 5% active
PLAP activator: PLAP enzyme activators, biochemical, luminescence, HTS; activation fold at 20 µM; purified PLAP enzyme, luminescent substrate read-out; active compounds read high; Alkaline phosphatase, placental type (Homo sapiens), P05187; 96,000 tested, 1.2% active; in the data active = activation fold above about 2
Target sequence (P05187 whole entry, looked up): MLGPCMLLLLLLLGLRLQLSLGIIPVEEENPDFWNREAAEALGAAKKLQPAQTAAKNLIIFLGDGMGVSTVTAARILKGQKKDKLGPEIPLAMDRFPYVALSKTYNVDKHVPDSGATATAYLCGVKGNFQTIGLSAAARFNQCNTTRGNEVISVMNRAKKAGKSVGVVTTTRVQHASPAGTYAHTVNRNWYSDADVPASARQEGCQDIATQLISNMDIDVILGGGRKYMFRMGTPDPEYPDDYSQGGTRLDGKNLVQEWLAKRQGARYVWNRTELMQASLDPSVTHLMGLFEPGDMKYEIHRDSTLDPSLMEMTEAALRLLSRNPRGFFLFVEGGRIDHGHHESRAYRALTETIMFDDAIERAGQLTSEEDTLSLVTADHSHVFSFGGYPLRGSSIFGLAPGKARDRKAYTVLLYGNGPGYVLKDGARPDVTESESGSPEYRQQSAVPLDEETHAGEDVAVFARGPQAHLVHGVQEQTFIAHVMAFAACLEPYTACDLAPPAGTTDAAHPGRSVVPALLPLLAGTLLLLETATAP
HePTP inhibitor: inhibitors of human HePTP phosphatase, primary screen, biochemical, absorbance, leukemia target | Tyrosine-protein phosphatase non-receptor type 7 (Homo sapiens), P35236 | recombinant HePTP phosphatase activity, OD absorbance | inhibition, % at 20 µM | 110,000 tested, 0.64% active | AID 521, 2006; in the data active = inhibition above about 50%;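 note: plate controls were vehicle for no effect and reference inhibitor for full effect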
Active calls of the source: *. Cut-off read from the data, not from the text of the source, unless noted: active = inhibition above about 30%; inactive = the rest.

`CC(C)(C)c1cc(NC(=O)COc2ccc(Br)cc2)n(-c2ccccc2)n1` gave Ecoli WT expand -14, PostGolgi yeast 4, PostGolgi ctrl 37* and PLAP activator 0.9.
For Brc1ccc(OCCCCCN2CCCC2)cc1 the results were HePTP inhibitor -7.
For N#CCCn1c(=S)[nH]c2ccccc21 the results were Ecoli WT expand 5, PostGolgi yeast -3, PostGolgi ctrl -6 and PLAP activator 2.6*.
`C=CCc1ccc(OCC(O)COc2ccc(CC=C)cc2OC)c(OC)c1` gave Ecoli WT expand 3, PostGolgi yeast -3, PostGolgi ctrl 12 and PLAP activator 2*.
For O=C(Nc1cccnc1)Nc1ccccc1Cl the results were Ecoli WT expand 13, Ecoli tolC 6, PostGolgi yeast 3, PostGolgi ctrl 20, PLAP activator 1.3 and HePTP inhibitor 0.
For COc1ccc(C2=NOC(C(=O)Nc3cccnc3)C2)cc1 (stereo not given) the results were Ecoli WT expand 9, PostGolgi yeast 5, PostGolgi ctrl 4 and PLAP activator 1.
`C=CCC1S/C(=N\N=C\c2ccc(Cl)cc2)NC1=O` (stereo not given) gave HePTP inhibitor -6.
Screening COc1ccc(NC(=O)CN(c2ccc(C)cc2)S(=O)(=O)c2c(C)nn(C)c2C)cc1OC returned Ecoli WT expand 2, Ecoli tolC 0, PostGolgi yeast -2, PostGolgi ctrl 1, PLAP activator 0.9 and HePTP inhibitor -5.
N#Cc1cc(N)ccc1Sc1ccc(Cl)cc1 was read as Ecoli WT expand 32, PostGolgi yeast 9, PostGolgi ctrl 53* and PLAP activator 0.6.
COc1cccc(N2CCN(c3ncnc4c3[nH]c3ccccc34)CC2C)c1 (stereo not given) was read as Ecoli WT expand -14, Ecoli tolC 2, PostGolgi yeast 7, PostGolgi ctrl 44* and HePTP inhibitor 8.
`COc1ccc(-n2c(C)c([N+](=O)[O-])c3ccc(O)c(CN(CCO)CCO)c32)cc1` gave HePTP inhibitor 10.
Cc1nc(SC2CC(=O)N(c3cc(Cl)cc(Cl)c3)C2=O)nc2c1CCCC2 (stereo not given) was read as Ecoli WT expand -16, PostGolgi yeast 14, PostGolgi ctrl 59* and PLAP activator 1.5.
For COc1cccc2c1NC(C(=O)O)C1CC=CC21 (stereo not given) the results were Ecoli tolC -5.
Screening CCOC(=O)C1=C(C)N=c2s/c(=C\c3ccc(O)c(OC)c3)c(=O)n2C1c1cccc(OC)c1 (stereo not given) returned HePTP inhibitor -6.
Screening O=C(Nc1cccc(S(=O)(=O)c2cccc(NC(=O)C3CC3)c2)c1)C1CC1 returned Ecoli WT expand 10, Ecoli tolC 94*, PostGolgi yeast 5, PostGolgi ctrl 25, PLAP activator 1.3 and HePTP inhibitor 3.
Screening COc1ccc(CC(=O)Nc2cccc(C(=O)O)c2C)cc1 returned Ecoli WT expand -5, Ecoli tolC -23, PostGolgi yeast 14, PostGolgi ctrl 34*, PLAP activator 1 and HePTP inhibitor -3.
Cc1ccsc1/C=N/OC(=O)c1nn(C)cc1Br was read as HePTP inhibitor -15.
For CCC(=O)N1c2ccccc2NC2=C(C(=O)CC(C)(C)C2)C1c1ccc(-c2cccc([N+](=O)[O-])c2)o1 (stereo not given) the results were HePTP inhibitor -2.
COc1ccc(OC)c(CNc2ccccc2)c1 was read as HePTP inhibitor 7.
Screening CCOc1ccc(N(CC(=O)NCCOC)S(=O)(=O)c2ccc(SC)cc2)cc1 returned HePTP inhibitor 0.
For C=COCCn1c2ccccc2c2cc(Br)ccc21 the results were HePTP inhibitor 6.
`COc1ccc(CNCc2cc3c(C(C)(C)C)nn(-c4ccccc4)c3[nH]c2=O)cc1` gave Ecoli WT expand 0, PostGolgi yeast 2, PostGolgi ctrl -2 and PLAP activator 2.5*.
Screening CCCCN(CC)CCCNC(=O)C1c2ccccc2C(=O)N(C)C1c1cn(C)c2ccccc12 (stereo not given) returned Ecoli WT expand -4, PostGolgi yeast -5, PostGolgi ctrl 8 and PLAP activator 2*.
CCCCOC(=O)c1cccc(NC(=O)COc2ccccc2)c1 was read as HePTP inhibitor -3.
`COC(=O)c1ccc(NC(=O)COc2ccc(C)cc2C)cc1` gave HePTP inhibitor 3.
CCOC(=O)Nc1sc2c(c1C(N)=O)CCC(C)C2 (stereo not given) was read as HePTP inhibitor 103*.
CCC(=O)Oc1ccc2c(C)c(CC)c(=O)oc2c1C was read as HePTP inhibitor 7.
Screening N#C/C(=C\c1ccco1)Sc1nc2ccccc2s1 returned Ecoli WT expand -14, Ecoli tolC 96*, PostGolgi yeast -4, PostGolgi ctrl 17, PLAP activator 0.9 and HePTP inhibitor 1.
Screening Nc1cc(C(=O)OCC(=O)N2CCCC2)ccc1Cl returned Ecoli WT expand 5, Ecoli tolC -11, PostGolgi yeast 6, PostGolgi ctrl 32*, PLAP activator 0.9 and HePTP inhibitor 2.
`COc1ccc(C/C(N)=N/OC(=O)COc2ccc3ccccc3c2)cc1` gave HePTP inhibitor 8.
For O=C(CSc1nnnn1-c1ccccc1)NC12CC3CC(CC(C3)C1)C2 the results were HePTP inhibitor -1.
Screening N#CCSc1nc(N)c(C#N)c(C2CCCCC2)c1C#N returned Ecoli WT expand 11, Ecoli tolC 24, PostGolgi yeast 18, PostGolgi ctrl 51*, PLAP activator 1 and HePTP inhibitor -11.
Screening CCOc1cc(/C=C2\C(=O)NC(=O)N(c3ccc(Cl)cc3)C2=O)cc(Cl)c1OCC(=O)O returned HePTP inhibitor 4.
Cc1ccccc1Oc1cccc(C(=O)/C(C#N)=C/N(C)C)c1 was read as Ecoli WT expand 5, PostGolgi yeast 21, PostGolgi ctrl 2 and PLAP activator 1.6.
`CCOc1ccc(-c2n[nH]c(C)c2Oc2ccccc2OC)c(O)c1` gave Ecoli WT expand 11, Ecoli tolC 95*, PostGolgi yeast 4, PostGolgi ctrl 5, PLAP activator 1.8 and HePTP inhibitor 10.
Screening C=C(C)CC(NCc1ccco1)c1ccc(OC)cc1 (stereo not given) returned Ecoli WT expand 5, PostGolgi yeast 31*, PostGolgi ctrl 10 and PLAP activator 1.3.
`COc1ccc(C(=O)CSc2nnc(-c3cc4ccccc4cc3O)n2Cc2ccco2)cc1` gave Ecoli WT expand -21, Ecoli tolC 28, PostGolgi yeast -14, PostGolgi ctrl 56*, PLAP activator 1.9 and HePTP inhibitor 5.

Bioassay records (PubChem BioAssay)
